# ChEMBL document CHEMBL2417474, “Synthesis, antiproliferative and anti-inflammatory activities of some novel 6-aryl-2-(p-(methanesulfonyl)phenyl)-4,5-dihydropyridazi-3(2H)-ones” (Eur J Med Chem, 2013)
# How the values were obtained:
# Assay type in all cases: functional
# [1] = system: HL-60(TB); assay: Growth inhibition of human HL-60(TB) cells after 48 hrs by sulforhodamine B assay; conditions: HL-60, 48 h
# How it was run: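 Part of the NCI 60-cell-line panel. Cells were grown in 1640 medium with 5% fetal calf serum and 2 mM L-glutamine, then preincubated 24 h before compound was added. Compounds in DMSO were tested at five concentrations (100, 10, 1, 0.1, 0.01 µM) with 48 h continuous exposure. Read-out was SRB protein staining; GI50 is the concentration halving the net protein increase versus control.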
# [2] = system: MOLT-4; assay: Growth inhibition of human MOLT4 cells assessed as cell growth at 10 uM after 48 hrs by sulforhodamine B assay; conditions: MOLT-4, 48 h, read-out: Activity
# [3] = system: SK-MEL-28; assay: Growth inhibition of human SK-MEL-28 cells after 48 hrs by sulforhodamine B assay; conditions: SK-MEL-28, 48 h
# How it was run: (§1)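 NCI 60-cell-line panel. Cells were grown in medium with 5% fetal calf serum and 2 mM L-glutamine, then preincubated 24 h in plates. Compounds were added from DMSO at five 10-fold concentrations from 100 to 0.01 µM and left on cells continuously for 48 h. Cell growth was read by sulforhodamine B protein stain. GI50 is the concentration that halves net protein increase relative to control cells.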
# [4] = system: RXF 393; assay: Growth inhibition of human RXF393 cells assessed as cell growth at 10 uM after 48 hrs by sulforhodamine B assay; conditions: RXF 393, 48 h, read-out: Activity
# [5] = system: TK-10; assay: Growth inhibition of human TK10 cells assessed as cell growth at 10 uM after 48 hrs by sulforhodamine B assay; conditions: TK-10, 48 h, read-out: Activity
# How it was run: (§2)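 Single-dose NCI screen. Tumor lines were cultured in medium with 5% fetal calf serum and 2 mM L-glutamine, preincubated 24 h, then given compound in DMSO. After 48 h continuous exposure, cell growth was estimated by sulforhodamine B protein assay.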
# [6] = system: OVCAR-3; assay: Growth inhibition of human OVCAR3 cells assessed as cell growth at 10 uM after 48 hrs by sulforhodamine B assay; conditions: OVCAR-3, 48 h, read-out: Activity
# [7] = system: ACHN; assay: Growth inhibition of human ACHN cells assessed as cell growth at 10 uM after 48 hrs by sulforhodamine B assay; conditions: read-out: Activity
# [8] = system: LOX IMVI; assay: Growth inhibition of human LOXIMVI cells assessed as cell growth at 10 uM after 48 hrs by sulforhodamine B assay; conditions: read-out: Activity
# [9] = Growth inhibition of human HCC2998 cells assessed as cell growth at 10 uM after 48 hrs by sulforhodamine B assay; conditions: HCC 2998, 48 h, read-out: Activity
# [10] = system: SF-268; assay: Growth inhibition of human SF268 cells assessed as cell growth at 10 uM after 48 hrs by sulforhodamine B assay; conditions: SF-268, 48 h, read-out: Activity
# [11] = system: SW-620; assay: Growth inhibition of human SW620 cells assessed as cell growth at 10 uM after 48 hrs by sulforhodamine B assay; conditions: SW-620, 48 h, read-out: Activity; how it was run: as §2
# [12] = system: BT-549; assay: Growth inhibition of human BT549 cells assessed as cell growth at 10 uM after 48 hrs by sulforhodamine B assay; conditions: BT-549, 48 h, read-out: Activity
# [13] = system: SF-295; assay: Growth inhibition of human SF295 cells after 48 hrs by sulforhodamine B assay; conditions: SF-295, 48 h; how it was run: as §1
# [14] = system: RXF 393; assay: Growth inhibition of human RXF393 cells after 48 hrs by sulforhodamine B assay; conditions: RXF 393, 48 h; how it was run: as §1
# [15] = system: OVCAR-4; assay: Growth inhibition of human OVCAR4 cells after 48 hrs by sulforhodamine B assay; conditions: OVCAR-4, 48 h; how it was run: as §1
# [16] = system: MCF7; assay: Growth inhibition of human MCF7 cells assessed as cell growth at 10 uM after 48 hrs by sulforhodamine B assay; conditions: MCF7, 48 h, read-out: Activity
# [17] = system: 786-0; assay: Growth inhibition of human 786-0 cells after 48 hrs by sulforhodamine B assay; conditions: 786-0, 48 h
# How it was run: (§3)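 NCI 60-cell-line panel grown in RPMI-type medium with 5% fetal calf serum and 2 mM L-glutamine. Cells preincubated 24 h, then exposed continuously for 48 h to compound in DMSO at 10^-4 to 10^-8 M (five 10-fold levels). Growth read by SRB protein stain. GI50 is the concentration giving a 50% reduction in net protein increase relative to control cells.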
# [18] = system: PC-3; assay: Growth inhibition of human PC3 cells after 48 hrs by sulforhodamine B assay; conditions: PC-3, 48 h; how it was run: as §1
# [19] = system: UACC-62; assay: Growth inhibition of human UACC62 cells after 48 hrs by sulforhodamine B assay; conditions: UACC-62, 48 h
# How it was run: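 NCI 60-line panel. Cells were grown in medium with 5% fetal calf serum and 2 mM L-glutamine and preincubated 24 h in plates. Compound in DMSO was added at 10^-4 to 10^-8 M (five 10-fold levels), with continuous exposure for 48 h. Growth was read by SRB protein staining. GI50 is the concentration giving 50% reduction in net protein increase versus control cells.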
# [20] = system: OVCAR-8; assay: Growth inhibition of human OVCAR8 cells assessed as cell growth at 10 uM after 48 hrs by sulforhodamine B assay; conditions: OVCAR-8, 48 h, read-out: Activity
# [21] = system: KM12; assay: Growth inhibition of human KM12 cells after 48 hrs by sulforhodamine B assay; conditions: KM12, 48 h; how it was run: as §3
# [22] = system: SNB-75; assay: Growth inhibition of human SNB75 cells after 48 hrs by sulforhodamine B assay; conditions: SNB-75, 48 h; how it was run: as §1
# [23] = system: MDA-MB-435; assay: Growth inhibition of human MDA-MB-435 cells after 48 hrs by sulforhodamine B assay; conditions: MDA-MB-435, 48 h; how it was run: as §1
# [24] = system: SR; assay: Growth inhibition of human SR cells assessed as cell growth at 10 uM after 48 hrs by sulforhodamine B assay; conditions: read-out: Activity; how it was run: as §2
# [25] = system: NCI-H522; assay: Growth inhibition of human NCI-H522 cells assessed as cell growth at 10 uM after 48 hrs by sulforhodamine B assay; conditions: NCI-H522, 48 h, read-out: Activity
# [26] = Growth inhibition of human EKVX cells after 48 hrs by sulforhodamine B assay; how it was run: as §3
# [27] = system: UO-31; assay: Growth inhibition of human UO31 cells assessed as cell growth at 10 uM after 48 hrs by sulforhodamine B assay; conditions: UO-31, 48 h, read-out: Activity; how it was run: as §2
# [28] = system: HCT-116; assay: Growth inhibition of human HCT116 cells after 48 hrs by sulforhodamine B assay; conditions: HCT-116, 48 h; how it was run: as §3
# [29] = read-out: LC50 (the source's name)
smiles,measurement,setting,value
CCc1ccc(C2=NN(c3ccc(S(C)(=O)=O)cc3)C(=O)CC2)cc1,GI50,[1],1.2 µM
same,TGI,[1],6.35 µM
same,CC50,[1]; [29],> 100 µM
same,growth at 10 µM,[2],15.3%
same,GI50,[3],1.84 µM
same,TGI,[3],> 100 µM
same,CC50,[3]; [29],> 100 µM
same,growth at 10 µM,[4],27.4%
same,growth at 10 µM,[5],71.1%
same,growth at 10 µM,[6],-13.6%
same,growth at 10 µM,[7],46%
same,growth at 10 µM,[8],35%
same,growth at 10 µM,[9],46.6%
same,growth at 10 µM,[10],42.8%
same,growth at 10 µM,[11],12.4%
same,growth at 10 µM,[12],21.9%
same,GI50,[13],0.93 µM
same,LC50 (concentration killing 50% of cells present at start),[13],> 100 µM
same,TGI,[13],8.73 µM
same,GI50,[14],2.04 µM
same,LC50 (50% lethal concentration),[14],> 100 µM
same,TGI,[14],19.8 µM
same,GI50,[15],0.01 µM
same,LC50,[15],> 100 µM
same,TGI,[15],> 100 µM
same,growth at 10 µM,[16],26%
same,GI50,[17],5.13 µM
same,LC50,[17],> 100 µM
same,TGI,[17],80.3 µM
same,GI50,[18],2.76 µM
same,LC50,[18],> 100 µM
same,TGI,[18],> 100 µM
same,GI50,[19],0.78 µM
same,LC50 (50% net cell kill concentration),[19],> 100 µM
same,TGI,[19],> 100 µM
same,growth at 10 µM,[20],39.1%
same,GI50,[21],0.93 µM
same,LC50,[21],> 100 µM
same,TGI,[21],> 100 µM
same,GI50,[22],1.32 µM
same,TGI,[22],> 7.89 µM
same,CC50,[22]; [29],> 100 µM
same,GI50,[23],0.22 µM
same,LC50 (concentration killing 50% of starting cells),[23],> 100 µM
same,TGI,[23],0.74 µM
same,growth at 10 µM,[24],4.42%
same,growth at 10 µM,[25],-1.27%
same,GI50,[26],4.19 µM
same,TGI,[26],96.7 µM
same,CC50,[26]; [29],> 100 µM
same,growth at 10 µM,[27],33.3%
same,GI50,[28],0.73 µM
same,LC50 (concentration killing 50% of cells),[28],> 100 µM
same,TGI,[28],> 100 µM
O=c1[nH]cc(F)c(=O)[nH]1 [FLUOROURACIL],GI50,[1],2.3 µM
same,GI50,[3],1.03 µM
same,GI50,[13],0.22 µM
same,GI50,[14],2.61 µM
same,GI50,[15],4.43 µM
same,GI50,[17],0.72 µM
same,GI50,[18],2.36 µM
same,GI50,[19],0.52 µM
same,GI50,[21],0.21 µM
same,GI50,[22],78.7 µM
same,GI50,[23],0.07 µM
same,GI50,[26],61.8 µM
same,GI50,[28],0.22 µM
